Activity calls are given as the source filed them. The rule behind the calls is not given here.
Columns and labels:
[1] = biological target: T1, Androgen receptor (Homo sapiens) (UniProt P10275); assay: Antagonist activity at androgen receptor in human LNCaP cells assessed as reduction in DHT-induced PSA expression incubated for 24 hrs by RT-PCR
T1 sequence (whole entry): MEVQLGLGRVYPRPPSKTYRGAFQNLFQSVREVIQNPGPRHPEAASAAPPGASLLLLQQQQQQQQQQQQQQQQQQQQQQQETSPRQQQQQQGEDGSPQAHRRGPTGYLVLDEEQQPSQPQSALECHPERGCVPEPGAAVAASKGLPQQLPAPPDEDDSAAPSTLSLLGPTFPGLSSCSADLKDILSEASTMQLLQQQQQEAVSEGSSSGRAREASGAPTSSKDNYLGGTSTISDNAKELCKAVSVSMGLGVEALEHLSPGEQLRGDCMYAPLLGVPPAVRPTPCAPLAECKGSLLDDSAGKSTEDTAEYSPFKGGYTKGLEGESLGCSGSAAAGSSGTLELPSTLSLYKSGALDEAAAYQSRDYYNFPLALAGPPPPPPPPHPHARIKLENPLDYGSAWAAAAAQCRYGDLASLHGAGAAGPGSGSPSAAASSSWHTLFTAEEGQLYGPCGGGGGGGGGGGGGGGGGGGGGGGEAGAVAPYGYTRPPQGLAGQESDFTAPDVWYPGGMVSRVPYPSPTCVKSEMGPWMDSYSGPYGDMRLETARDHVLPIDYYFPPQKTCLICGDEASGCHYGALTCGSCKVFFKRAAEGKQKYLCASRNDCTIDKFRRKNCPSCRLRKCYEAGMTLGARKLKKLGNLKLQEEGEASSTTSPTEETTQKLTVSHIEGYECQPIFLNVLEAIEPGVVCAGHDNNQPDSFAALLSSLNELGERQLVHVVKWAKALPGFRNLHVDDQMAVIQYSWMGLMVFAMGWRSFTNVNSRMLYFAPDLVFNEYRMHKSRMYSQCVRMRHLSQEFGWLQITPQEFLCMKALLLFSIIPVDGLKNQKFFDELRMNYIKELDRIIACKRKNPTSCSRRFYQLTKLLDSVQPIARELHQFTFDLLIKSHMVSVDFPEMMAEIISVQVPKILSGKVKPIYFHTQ

[2] = biological target: T1, Androgen receptor (Homo sapiens); assay: Antagonist activity at androgen receptor in human PC3 cells assessed as increase in Maspin promoter activity at 5 uM by luciferase reporter gene assay; type: functional, cell-based; conditions: PC-3
Procedure, shortened: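 PC-3 cells were transfected with maspin-luc, with or without cotransfected AR. Cells were exposed to DMSO vehicle or compound at 2.5 and 5 μM. Luciferase activity was measured in triplicate.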

[3] = tested on: LNCaP; assay: Induction of apoptosis in human LNCAP cells assessed as PARP cleavage activation incubated for 24 hrs by Western blotting; type: functional, cell-based
Procedure, shortened: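 LNCaP cells in complete medium were exposed to DMSO or compound at 1, 2.5 and 5 μM for 24 h. Western blot measured AR, maspin, caspase-3 activation and PARP cleavage, with β-actin as loading control.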

[4] = biological target: T2, Glucocorticoid receptor (Homo sapiens) (UniProt P04150); assay: Antagonist activity at glucocorticoid receptor expressed in human PC3 cells assessed as reduction in dexamethasone-induced receptor transactivation at 1 uM by luciferase reporter gene assay; type: functional, cell-based; conditions: PC-3
T2 sequence (whole entry): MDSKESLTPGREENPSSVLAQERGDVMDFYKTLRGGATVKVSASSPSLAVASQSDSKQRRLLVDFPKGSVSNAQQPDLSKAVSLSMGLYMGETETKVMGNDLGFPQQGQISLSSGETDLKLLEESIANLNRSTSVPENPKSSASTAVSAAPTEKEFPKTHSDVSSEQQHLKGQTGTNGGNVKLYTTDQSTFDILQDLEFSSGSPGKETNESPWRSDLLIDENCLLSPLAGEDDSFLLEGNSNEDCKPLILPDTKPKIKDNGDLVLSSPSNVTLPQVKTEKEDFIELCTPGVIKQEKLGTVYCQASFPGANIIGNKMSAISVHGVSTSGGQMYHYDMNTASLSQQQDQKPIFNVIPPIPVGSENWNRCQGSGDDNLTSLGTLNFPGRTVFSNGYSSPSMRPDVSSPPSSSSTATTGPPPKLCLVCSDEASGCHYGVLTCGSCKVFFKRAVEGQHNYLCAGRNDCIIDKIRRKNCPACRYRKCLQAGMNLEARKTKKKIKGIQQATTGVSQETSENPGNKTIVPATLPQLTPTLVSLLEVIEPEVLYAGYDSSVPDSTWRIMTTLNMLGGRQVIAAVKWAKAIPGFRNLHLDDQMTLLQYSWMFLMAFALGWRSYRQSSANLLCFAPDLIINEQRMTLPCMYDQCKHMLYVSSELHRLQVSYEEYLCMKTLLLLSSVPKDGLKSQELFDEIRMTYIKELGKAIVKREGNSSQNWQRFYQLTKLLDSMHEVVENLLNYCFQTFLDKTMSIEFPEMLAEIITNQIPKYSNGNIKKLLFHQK
Procedure, shortened: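 PC-3 cells express GR endogenously and were transfected only with the MMTV-luc reporter. Compound tested at 1 μM, alone or against transactivation induced by 10 nM dexamethasone. Read-out was luciferase reporter activity.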

Activity [1]: Dose-dependent effect | Activity [2]: Active | Activity [4]: inactive
SMILES: Cc1coc2c1C(=O)C(=O)c1c-2ccc2c1CCCC2(C)C [TANSHINONE IIA]
Activity [3]: Dose-dependent effect
